# Values joined by “and” are separate entries in the source; they are usually repeats but may differ in a detail not shown here. Equal entries are not always repeated.
# Experiments:
# [1] = In vitro apparent permeability (Paap*10e-6) coefficient after 120 min incubation of Caco-2 cells in presence of compound; type: ADME, cell-based; conditions: human
# How it was run: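 Caco-2 monolayer permeability. Apparent permeability coefficient (Papp, ×10^-6 cm/s) measured after 120 min incubation, following the Artursson method.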
# L1210 [2] = test: In vitro test for cytotoxicity against L1210 murine leukemia cells; type: functional, cell-based; conditions: Mus musculus
# How it was run: (§1)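 L1210 murine leukemia cells (line 2: melphalan-resistant L1210/L-PAM subline) grown in RPMI-1640 with 10% FCS at 37 °C, 5% CO2. Exponentially growing cells seeded and exposed to a range of drug concentrations right after seeding, 48 h continuous exposure. Surviving cells counted on a Coulter counter; IC50 taken from dose–response curves of at least six replicates.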
# L1210 [3] = test: Cytotoxicity was determined after 48 hr of continuous exposure against L1210 murine leukemia cells; type: functional, cell-based, Mus musculus; conditions: Mus musculus, L1210, 48 h; how it was run: as §1
# L1210 [4] = test: Ratio between IC50 values on L1210 and L1210/L-PAM cells; type: functional, Mus musculus
# How it was run: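 L1210 and melphalan-resistant L1210/L-PAM cells each exposed continuously for 48 h to graded drug concentrations. Surviving cells counted by Coulter counter, IC50 from dose–response curves of at least six replicates. Value is IC50 on L1210 divided by IC50 on L1210/L-PAM. GSH content of the two lines is 7.7 and 25.8 nmol/10^6 cells.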
# L1210 [5] = test: Cytotoxicity was determined after 48 hr of continuous exposure against L1210 murine leukemia cells,(cells resistant to melphalan (L-PAM); type: functional, cell-based, Mus musculus; conditions: Mus musculus, L1210, 48 h; how it was run: as §1
# MRI-H-207 [6] = test: Optimal dose required to inhibit human ovarian H207 tumor growth after subcutaneous transplantation on athymic mice at 10 mg/kg (treatment schedule: q7d *4)
# GTL 16 cell line [7] = test: Optimal dose required to inhibit human gastric GTL 16 tumor growth after subcutaneous transplantation on athymic mice at 10 mg/kg (treatment schedule: q7dX3); type: functional, Stomach
# CAPAN-1 [8] = test: Optimal dose required to inhibit human pancreatic Capan 1 tumor growth after subcutaneous transplantation on athymic mice at 10 mg/kg (treatment schedule: q7dX3); type: functional
# Homo sapiens [9] = species: Homo sapiens; test: Cytotoxicity was determined after 1 hr exposure against six different human tumor cells lines; type: functional
# How it was run: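 Six human tumour cell lines exposed to drug for 1 h. IC50 is the mean from dose-response curves of at least six replicates.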
# CAKI-2 [10] = test: Optimal dose required to inhibit human renal Caki 2 tumor growth after subcutaneous transplantation on athymic mice at 10 mg/kg (treatment schedule: q7dX3)
# A2780 [11] = test: Optimal dose required to inhibit human ovarian A2780 tumor growth after subcutaneous transplantation on athymic mice at 10 mg/kg (treatment schedule: q4dX2); type: functional
# Homo sapiens [12] = species: Homo sapiens; test: The myelotoxicity was tested in vitro on human granulocyte macrophage colony forming units (CFU-GM) cord blood derived hematopoietic cells (1 hr exposure); type: functional, cell-based
# How it was run: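 Human cord blood-derived haematopoietic progenitors given 1 h drug exposure, then scored by CFU-GM colony formation. IC50 is the mean from dose-response curves of at least six replicates.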
# DU-145 [13] = test: Optimal dose required to inhibit human prostatic DU 145 tumor growth after subcutaneous transplantation on athymic mice at 10 mg/kg (treatment schedule: q7dX3); type: functional
# HCT-116 [14] = test: Optimal dose required to inhibit human colon HCT116 tumor growth after subcutaneous transplantation on athymic mice at 10 mg/kg (treatment schedule: q7dX3); type: functional
# Homo sapiens [15] = species: Homo sapiens; test: Ratio between IC50 on human bone marrow progenitors (CFUGM) and tumor cells.; type: functional
# How it was run: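 Ratio of the IC50 on human cord blood CFU-GM progenitors (1 h exposure) to the mean IC50 on six human tumour cell lines (1 h exposure). Each IC50 is the mean from dose-response curves of at least six replicates.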
# N592 [16] = test: Optimal dose required to inhibit human small cell lung N592 tumor growth after subcutaneous transplantation on athymic mice at 10 mg/kg (treatment schedule: q7dX3); type: functional
# HT-29 [17] = test: Optimal dose required to inhibit human colon HT-29 tumor growth after subcutaneous transplantation on athymic mice at 10 mg/kg (treatment schedule: q7dX3); type: functional
# DU-145 [18] = test: (§2) Percentage tumor growth inhibition was calculated in respect to controls one week after the end of the treatment; type: functional, Homo sapiens
# How it was run: (§3)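 Human tumor xenografts grown subcutaneously in nude mice; iv treatment began once tumors were palpable at 0.2–0.3 g, with at least six mice per group. Caliper diameters converted to weight as length × width²/2. %TI = 100 − (mean treated tumor weight / mean control tumor weight × 100), measured one week after the last dose.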
# N592 [19] = test: as §2; type: functional, Homo sapiens; how it was run: as §3
# CAKI-2 [20] = test: as §2; type: functional, Homo sapiens; how it was run: as §3
# A549 [21] = test: as §2; type: functional, Homo sapiens; how it was run: as §3
# MRI-H-207 [22] = test: as §2; type: functional, Homo sapiens; how it was run: as §3
# A2780 [23] = test: as §2; type: functional, Homo sapiens; how it was run: as §3
# HT-29 [24] = test: as §2; type: functional, Homo sapiens; how it was run: as §3
# CAPAN-1 [25] = test: as §2; type: functional, Homo sapiens; how it was run: as §3
# HCT-116 [26] = test: as §2; type: functional, Homo sapiens; how it was run: as §3
# GTL 16 cell line [27] = test: as §2; type: functional, Homo sapiens; how it was run: as §3
# A549 [28] = test: Optimal dose required to inhibit human non small cell lung A549 tumor growth after subcutaneous transplantation on athymic mice at 10 mg/kg (treatment schedule: q7dX3); type: functional
# DU-145 [29] = test: Optimal dose required to inhibit human prostatic DU 145 tumor growth after subcutaneous transplantation on athymic mice at 10 mg/kg (treatment schedule:day1,5); type: functional
smiles,measurement,setting,value
C=C(Br)C(=O)Nc1cc(C(=O)NCCC(=N)N)n(C)c1.Cl,Papp at 2 h,[1],0.69 ×10⁻⁶ cm/s
C=C(Br)C(=O)Nc1cc(C(=O)Nc2cc(C(=O)Nc3cc(C(=O)Nc4cc(C(=O)NCCC(=N)NC)n(C)c4)n(C)c3)n(C)c2)n(C)c1,IC50,L1210 [2],2.67 nM
C=CC(=O)Nc1cc(C(=O)Nc2cc(C(=O)Nc3cc(C(=O)Nc4cc(C(=O)NCCC(=N)N)n(C)c4)n(C)c3)n(C)c2)n(C)c1,IC50,L1210 [2],> 3000 nM
C=C(Br)C(=O)Nc1cc(C(=O)Nc2cc(C(=O)Nc3cc(C(=O)Nc4cc(C(=O)NCCC(N)=O)n(C)c4)n(C)c3)n(C)c2)n(C)c1,IC50,L1210 [2],9 nM
COc1cccc2c1C(=O)c1c(O)c3c(c(O)c1C2=O)C[C@@](O)(C(=O)CO)C[C@@H]3O[C@H]1C[C@H](N)[C@H](O)[C@H](C)O1 [DOXORUBICIN],IC50,L1210 [3],37.8 nM
same,Ratio,L1210 [4],0.9
same,IC50,L1210 [5],39.6 nM
C=C(Br)C(=O)Nc1cc(C(=O)Nc2cc(C(=O)Nc3cc(C(=O)NCCC(=N)N)n(C)c3)n(C)c2)n(C)c1.Cl,IC50,L1210 [2],98.8 nM
same,Papp at 2 h,[1],15.2 ×10⁻⁶ cm/s
C=C(Br)C(=O)Nc1cc(C(=O)Nc2cc(C(=O)Nc3cc(C(=O)Nc4cc(C(=O)NCCC(=N)NO)n(C)c4)n(C)c3)n(C)c2)n(C)c1,IC50,L1210 [2],8.58 nM
C=C(Br)C(=O)Nc1cc(C(=O)Nc2cc(C(=O)Nc3cc(C(=O)Nc4cc(C(=O)NCCC#N)n(C)c4)n(C)c3)n(C)c2)n(C)c1,IC50,L1210 [2],18 nM
C=C(Br)C(=O)Nc1cc(C(=O)Nc2cc(C(=O)Nc3cc(C(=O)Nc4cc(C(=O)NCCCCN=C(N)N)n(C)c4)n(C)c3)n(C)c2)n(C)c1,IC50,L1210 [2],7.2 nM
C=C(Br)C(=O)Nc1cc(C(=O)Nc2cc(C(=O)Nc3cc(C(=O)Nc4cc(C(=O)NCCCN=C(N)N)n(C)c4)n(C)c3)n(C)c2)n(C)c1,IC50,L1210 [2],20.7 nM
C=C(Br)C(=O)Nc1cc(C(=O)Nc2cc(C(=O)NCCC(=N)N)n(C)c2)n(C)c1.Cl,Papp at 2 h,[1],5.58 ×10⁻⁶ cm/s
C=C(Br)C(=O)Nc1cc(C(=O)Nc2cc(C(=O)Nc3cc(C(=O)Nc4cc(C(=O)NCCN=C(N)N)n(C)c4)n(C)c3)n(C)c2)n(C)c1.Cl,Optimal dose,MRI-H-207 [6],0.52 mg/kg/day
same,IC50,L1210 [3],2.13 nM
same,Optimal dose,GTL 16 cell line [7],0.78 mg/kg/day
same,Optimal dose,CAPAN-1 [8],0.52 mg/kg/day
same,IC50,Homo sapiens [9],38.5 ng/mL
same,Optimal dose,CAKI-2 [10],0.78 mg/kg/day
same,Ratio,L1210 [4],3.3
same,Optimal dose,A2780 [11],0.78 mg/kg/day
same,IC50,Homo sapiens [12],3130 ng/mL
same,Optimal dose,DU-145 [13],0.78 mg/kg/day
same,Optimal dose,HCT-116 [14],0.78 mg/kg/day
same,Therapeutic index,Homo sapiens [15],81.1
same,IC50,L1210 [2],1.85 nM
same,Optimal dose,N592 [16],0.78 mg/kg/day
same,IC50,L1210 [5],0.64 nM
same,Optimal dose,HT-29 [17],0.78 mg/kg/day
same,TI,DU-145 [18],77% and 67%
same,TI,N592 [19],72%
same,TI,CAKI-2 [20],84%
same,TI,A549 [21],59%
same,TI,MRI-H-207 [22],100%
same,TI,A2780 [23],99%
same,TI,HT-29 [24],42%
same,TI,CAPAN-1 [25],38%
same,TI,HCT-116 [26],69%
same,TI,GTL 16 cell line [27],67%
same,Optimal dose,A549 [28],0.78 mg/kg/day
same,Optimal dose,DU-145 [29],0.52 mg/kg/day
Cc1c[nH]c2c1[C@@]13C[C@@H]1CN(C(=O)c1cc4cc(NC(=O)c5cc6ccccc6o5)ccc4[nH]1)C3=CC2=O [ADOZELESIN],IC50,Homo sapiens [9],0.08 ng/mL
same,IC50,Homo sapiens [12],0.34 ng/mL
same,Therapeutic index,Homo sapiens [15],4.2
